Assay results as given in ChEMBL document CHEMBL1156597, “Structure-activity relationship of kahalalide F synthetic analogues” (J Med Chem, 2008).

What was measured:
[1] = Cytotoxicity against human HeLa-APL cells after 48 hrs by SRB assay; type: functional
In short: (§1)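 Cells grown in RPMI 1640 with 10% FBS and penicillin/streptomycin at 37 °C and 5% CO₂, trypsinized, then seeded at 5 × 10³/well. After 18 h drug-free attachment, samples in DMSO/EtOH/PBS (0.5:0.5:99) were added for 48 h continuous exposure. Cells were fixed with cold TCA (1 h, 4 °C) and stained with SRB (10 min). Tris-solubilized stain read at 490 nm. Triplicate wells, mean ± SD; GI₅₀ derived.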

[2] = Cytotoxicity against human IGROV-ET cells after 48 hrs by SRB assay; type: functional; settings: for CC50: read-out: LC50 (the source's name); in short: as §1
[3] = test system: HeLa; experiment: Cytotoxicity against human HeLa cells after 48 hrs by SRB assay; type: functional; settings: for CC50: read-out: LC50 (the source's name); in short: as §1
[4] = test system: PANC-1; experiment: Cytotoxicity against human PANC1 cells after 48 hrs by SRB assay; type: functional; settings: PANC-1, 48 h; for CC50: read-out: LC50 (the source's name); in short: as §1
[5] = test system: SK-MEL-28; experiment: Cytotoxicity against human SK-MEL-28 cells after 48 hrs by SRB assay; type: functional, cell-based; settings: Homo sapiens, SK-MEL-28, 48 h; for CC50: read-out: LC50 (the source's name); for GI50: read-out: GI50; in short: as §1
[6] = Cytotoxicity against human IGROV cells after 48 hrs by SRB assay; type: functional; settings: for CC50: read-out: LC50 (the source's name); in short: as §1
[7] = test system: SK-BR-3; experiment: Cytotoxicity against human SKBR3 cells after 48 hrs by SRB assay; type: functional; settings: SK-BR-3, 48 h; for GI50: read-out: GI50; for CC50: read-out: LC50 (the source's name); in short: as §1
[8] = test system: LoVo; experiment: Cytotoxicity against human LoVo cells after 48 hrs by SRB assay; type: functional; settings: for CC50: read-out: LC50 (the source's name)
[9] = test system: A549; experiment: Cytotoxicity against human A549 cells after 48 hrs by SRB assay; type: functional, cell-based; settings: Homo sapiens, A549, 48 h; in short: as §1
[10] = test system: HT-29; experiment: Cytotoxicity against human HT29 cells after 48 hrs by SRB assay; type: functional, cell-based; settings: Homo sapiens, HT-29, 48 h; for CC50: read-out: LC50 (the source's name); in short: as §1
[11] = test system: DU-145; experiment: Cytotoxicity against human DU145 cells after 48 hrs by SRB assay; type: functional, cell-based; settings: Homo sapiens, DU-145, 48 h; for CC50: read-out: LC50 (the source's name); in short: as §1
[12] = test system: LoVo; experiment: Cytotoxicity against human doxorubicin resistant LoVo cells after 48 hrs by SRB assay; type: functional; settings: for CC50: read-out: LC50 (the source's name); in short: as §1
[13] = test system: K562; experiment: Cytotoxicity against human K562 cells after 48 hrs by SRB assay; type: functional; settings: K562, 48 h, read-out: LC50 (the source's name); in short: as §1

## CC[C@@H](C)[C@@H](NC(=O)[C@H](CCCN)NC(=O)[C@H]1CCCN1C(=O)[C@H](NC(=O)[C@@H](NC(=O)[C@@H](NC(=O)[C@H](NC(=O)CCCC(C)C)C(C)C)[C@@H](C)O)C(C)C)C(C)C)C(=O)N[C@H]1C(=O)N[C@H]([C@H](C)CC)C(=O)N[C@H](C(C)C)C(=O)N[C@@H](Cc2ccccc2)C(=O)N/C(=C\c2ccccc2)C(=O)N[C@@H](C(C)C)C(=O)O[C@H]1C
[1]
  LC50 (concentration giving 50% net cell kill): 704 nM
[2]
  CC50: 629 nM
[3]
  GI50: 1500 nM
  TGI: 1180 nM
  CC50: 936 nM
[4]
  GI50: 4.54 µM
  TGI: 4.45 µM
  CC50: 2140 nM
[5]
  CC50: 1390 nM
[6]
  CC50: 559 nM
[7]
  TGI: 1.15 µM
  GI50: 0.601 µM
  CC50: 806 nM
[8]
  GI50: 836 nM
  TGI: 1420 nM
  CC50: 1890 nM
[9]
  LC50: 1110 nM
[10]
  GI50: 5130 nM
  TGI: 10.1 µM
  CC50: 5.22 µM
[11]
  TGI: 1120 nM
  CC50: 893 nM
[11]; read-out: GI50
  GI50: 1390 nM

## CC[C@@H](C)[C@@H](NC(=O)[C@H](CCCN)NC(=O)[C@H]1CCCN1C(=O)[C@H](NC(=O)[C@@H](NC(=O)[C@@H](NC(=O)[C@H](NC(=O)CCCC(C)C)C(C)C)[C@@H](C)O)C(C)C)C(C)C)C(=O)N[C@H]1C(=O)N[C@H]([C@H](C)CC)C(=O)N[C@H](C(C)C)C(=O)N[C@@H](Cc2ccccc2)C(=O)N[C@H]([C@H](C)O)C(=O)N[C@@H](C(C)C)C(=O)O[C@H]1C
[1]
  LC50 (concentration giving 50% net cell kill): 1200 nM
[2]
  CC50: 1030 nM
[3]
  CC50: 1490 nM
[4]
  GI50: 4.88 µM
  TGI: 4.58 µM
  CC50: 2210 nM
[5]
  CC50: 2540 nM
[6]
  CC50: 941 nM
[7]
  TGI: 6.69 µM
  GI50: 6.15 µM
  CC50: 1880 nM
[8]
  GI50: 3440 nM
  TGI: 4230 nM
  CC50: 4420 nM
[9]
  LC50: 1150 nM
[10]
  GI50: 11800 nM
  TGI: 10.4 µM
  CC50: 5.37 µM
[11]
  CC50: 1500 nM

## C/C=C1\NC(=O)[C@H](Cc2ccccc2)NC(=O)[C@@H](C(C)C)NC(=O)[C@@H]([C@H](C)CC)NC(=O)[C@H](NC(=O)[C@H](NC(=O)[C@H](CCCN)NC(=O)[C@H]2CCCN2C(=O)[C@H](NC(=O)[C@@H](NC(=O)[C@@H](NC(=O)[C@H](NC(=O)CC(C)C)C(C)C)[C@@H](C)O)C(C)C)C(C)C)[C@H](C)CC)[C@H](C)OC(=O)[C@H](C(C)C)NC1=O
[12]
  GI50: 882 nM
  TGI: 1390 nM
  CC50: 1880 nM
[1]
  GI50: 2330 nM
  LC50 (concentration giving 50% net cell kill): 1690 nM
  TGI: 2000 nM
[2]
  CC50: 708 nM
[3]
  GI50: 2090 nM
  TGI: 2090 nM
  CC50: 1630 nM
[4]
  CC50: 2880 nM
[5]
  TGI: 1620 nM
  GI50: 1980 nM
  CC50: 1330 nM
[6]
  CC50: 848 nM
[13]
  CC50: 3.81 µM
[8]
  GI50: 1630 nM
  TGI: 1990 nM
  CC50: 2420 nM
[9]
  LC50: 1710 nM
  TGI: 1700 nM
[9]; read-out: GI50
  GI50: 1680 nM
[10]
  GI50: 2980 nM
  TGI: 3.06 µM
  CC50: 3.14 µM
[11]
  TGI: 1860 nM
  CC50: 1660 nM
[11]; read-out: GI50
  GI50: 2070 nM

## C/C=C1\NC(=O)[C@H](Cc2ccccc2)NC(=O)[C@@H](C(C)C)NC(=O)[C@@H]([C@H](C)CC)NC(=O)[C@H](NC(=O)[C@H](NC(=O)[C@H](CCCNC(=O)c2cc(F)c(F)c(F)c2F)NC(=O)[C@H]2CCCN2C(=O)[C@H](NC(=O)[C@@H](NC(=O)[C@@H](NC(=O)[C@H](NC(=O)CCCC(C)C)C(C)C)[C@@H](C)O)C(C)C)C(C)C)[C@H](C)CC)[C@H](C)OC(=O)[C@H](C(C)C)NC1=O
[12]
  CC50: 87.8 nM
[1]
  GI50: 493 nM
  LC50 (concentration giving 50% net cell kill): 869 nM
  TGI: 595 nM
[2]
  GI50: 357 nM
  CC50: 441 nM
[2]; read-out: GI50
  GI50: 332 nM
[3]
  GI50: 288 nM
  TGI: 685 nM
  CC50: 861 nM
[4]
  GI50: 1.58 µM
  TGI: 1.58 µM
  CC50: 1580 nM
[5]
  TGI: 1060 nM
  GI50: 984 nM
  CC50: 1060 nM
[6]
  GI50: 217 nM
  CC50: 274 nM
[6]; read-out: GI50
  GI50: 182 nM
[13]
  CC50: 0.172 µM
[8]
  GI50: 84.2 nM
  TGI: 93.8 nM
  CC50: 104 nM
[9]
  LC50: 1040 nM
  TGI: 1040 nM
[9]; read-out: GI50
  GI50: 1040 nM
[10]
  GI50: 116 nM
  TGI: 0.0951 µM
  CC50: 0.202 µM
[11]
  GI50: 831 nM
  CC50: 831 nM
[11]; read-out: GI50
  GI50: 726 nM

## C/C=C1\NC(=O)[C@H](Cc2ccccc2)NC(=O)[C@@H](C(C)C)NC(=O)[C@@H]([C@H](C)CC)NC(=O)[C@H](NC(=O)[C@H](NC(=O)[C@H](CCCN)NC(=O)[C@H]2CCCN2C(=O)[C@H](NC(=O)[C@@H](NC(=O)[C@@H](NC(=O)[C@H](NC(=O)CC[C@@H](C)[C@H]2CC[C@H]3[C@@H]4CC[C@@H]5C[C@H](O)CC[C@]5(C)[C@H]4CC[C@]23C)C(C)C)[C@@H](C)O)C(C)C)C(C)C)[C@H](C)CC)[C@H](C)OC(=O)[C@H](C(C)C)NC1=O
[12]
  CC50: 9860 nM
[1]
  LC50 (concentration giving 50% net cell kill): 3580 nM
[2]
  TGI: 5.58 µM
  CC50: 2280 nM
[2]; read-out: GI50
  GI50: 4400 nM
[3]
  GI50: 740 nM
  TGI: 5420 nM
  CC50: 3130 nM
[4]
  GI50: 4.35 µM
  TGI: 9.72 µM
  CC50: 5520 nM
[5]
  CC50: 3870 nM
[6]
  CC50: 2710 nM
[13]
  CC50: 8.32 µM
[8]
  GI50: 14900 nM
  TGI: 16900 nM
  CC50: 9830 nM
[9]
  LC50: 3580 nM
[10]
  CC50: 10.3 µM
[11]
  TGI: 6000 nM
  CC50: 3310 nM
[11]; read-out: GI50
  GI50: 5100 nM

## C/C=C1\NC(=O)[C@H](Cc2ccccc2)NC(=O)[C@@H](C(C)C)NC(=O)[C@@H]([C@H](C)CC)NC(=O)[C@H](NC(=O)[C@H](NC(=O)[C@H](CCCN)NC(=O)[C@H]2CCCN2C(=O)[C@H](NC(=O)[C@@H](NC(=O)[C@@H](NC(=O)[C@@H](CCC(N)=O)NC(=O)CCCC(C)C)[C@@H](C)O)C(C)C)C(C)C)[C@H](C)CC)[C@H](C)OC(=O)[C@H](C(C)C)NC1=O
[12]
  GI50: 610 nM
  TGI: 1080 nM
  CC50: 1670 nM
[1]
  GI50: 2420 nM
  LC50 (concentration giving 50% net cell kill): 1800 nM
  TGI: 3200 nM
[2]
  GI50: 947 nM
  CC50: 653 nM
[2]; read-out: GI50
  GI50: 1330 nM
[3]
  GI50: 452 nM
  TGI: 649 nM
  CC50: 915 nM
[4]
  GI50: 0.168 µM
  TGI: 0.222 µM
  CC50: 361 nM
[5]
  TGI: 1280 nM
  GI50: 1340 nM
  CC50: 1230 nM
[6]
  CC50: 743 nM
[13]
  CC50: 2.79 µM
[8]
  GI50: 1460 nM
  TGI: 1800 nM
  CC50: 2220 nM
[9]
  GI50: 350 nM
  LC50: 664 nM
[9]; read-out: GI50
  GI50: 234 nM
[10]
  GI50: 2300 nM
  TGI: 2.56 µM
  CC50: 2.87 µM
[11]
  TGI: 1390 nM
  CC50: 1320 nM
[11]; read-out: GI50
  GI50: 1460 nM
